The source of these data is PubChem BioAssay.

As a reminder, the inhibition is the relative decrease from the control value, in per cent. A word on the viability: it is a read-out of living cells in per cent, often relative to untreated cells.

Activity calls are given as the source filed them.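 The calls were made as follows, unless noted: active = viability at or under a set limit in both replicates, limit being median viability minus 3 SD (cut at about 48% in these data, passing the limit was not always enough); inconclusive = at or under the limit in just one replicate; inactive = at or above the limit in both replicates.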

Assay [1] concerns the target Pantothenate synthetase (Mycobacterium tuberculosis (strain ATCC 25618 / H37Rv)) (UniProt P9WIL5). As to the kind of experiment: Recombinant Mtb pantothenate synthetase (PanC) inhibitors, coupled enzyme, confirmatory (AID 375; call rule not given here;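 also: 0% = full reaction with vehicle and 100% = no enzyme background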). Conditions: coupled enzyme assay; at 10 µM, stronger effect = higher value.
Assay [2] is described as follows: reducers of endogenous Her2 protein level, primary screen, SKBR3 breast tumor cells, AlphaScreen, ATP viability (AID 461;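 active = Her2 level under about 52% in both replicate screens, with viability over 70% of control, limit read from the data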;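 as to Her2 level: lower value means less Her2 protein in the cells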;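 as to viability: percent of carrier control wells set as 100% viability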). Conditions: 18-24 h, measured here: SKBR3 viability, ATP luminescence, at 10 µM. (In general: Bead proximity is the source of the signal in Alpha formats.)
The target of assay [3] is Receptor tyrosine-protein kinase erbB-2 (Homo sapiens) (UniProt P04626). Described as above. Conditions: 18-24 h, at 10 µM, stronger effect = lower value.
Sequence of Receptor tyrosine-protein kinase erbB-2 (Homo sapiens) (P04626 whole entry, looked up): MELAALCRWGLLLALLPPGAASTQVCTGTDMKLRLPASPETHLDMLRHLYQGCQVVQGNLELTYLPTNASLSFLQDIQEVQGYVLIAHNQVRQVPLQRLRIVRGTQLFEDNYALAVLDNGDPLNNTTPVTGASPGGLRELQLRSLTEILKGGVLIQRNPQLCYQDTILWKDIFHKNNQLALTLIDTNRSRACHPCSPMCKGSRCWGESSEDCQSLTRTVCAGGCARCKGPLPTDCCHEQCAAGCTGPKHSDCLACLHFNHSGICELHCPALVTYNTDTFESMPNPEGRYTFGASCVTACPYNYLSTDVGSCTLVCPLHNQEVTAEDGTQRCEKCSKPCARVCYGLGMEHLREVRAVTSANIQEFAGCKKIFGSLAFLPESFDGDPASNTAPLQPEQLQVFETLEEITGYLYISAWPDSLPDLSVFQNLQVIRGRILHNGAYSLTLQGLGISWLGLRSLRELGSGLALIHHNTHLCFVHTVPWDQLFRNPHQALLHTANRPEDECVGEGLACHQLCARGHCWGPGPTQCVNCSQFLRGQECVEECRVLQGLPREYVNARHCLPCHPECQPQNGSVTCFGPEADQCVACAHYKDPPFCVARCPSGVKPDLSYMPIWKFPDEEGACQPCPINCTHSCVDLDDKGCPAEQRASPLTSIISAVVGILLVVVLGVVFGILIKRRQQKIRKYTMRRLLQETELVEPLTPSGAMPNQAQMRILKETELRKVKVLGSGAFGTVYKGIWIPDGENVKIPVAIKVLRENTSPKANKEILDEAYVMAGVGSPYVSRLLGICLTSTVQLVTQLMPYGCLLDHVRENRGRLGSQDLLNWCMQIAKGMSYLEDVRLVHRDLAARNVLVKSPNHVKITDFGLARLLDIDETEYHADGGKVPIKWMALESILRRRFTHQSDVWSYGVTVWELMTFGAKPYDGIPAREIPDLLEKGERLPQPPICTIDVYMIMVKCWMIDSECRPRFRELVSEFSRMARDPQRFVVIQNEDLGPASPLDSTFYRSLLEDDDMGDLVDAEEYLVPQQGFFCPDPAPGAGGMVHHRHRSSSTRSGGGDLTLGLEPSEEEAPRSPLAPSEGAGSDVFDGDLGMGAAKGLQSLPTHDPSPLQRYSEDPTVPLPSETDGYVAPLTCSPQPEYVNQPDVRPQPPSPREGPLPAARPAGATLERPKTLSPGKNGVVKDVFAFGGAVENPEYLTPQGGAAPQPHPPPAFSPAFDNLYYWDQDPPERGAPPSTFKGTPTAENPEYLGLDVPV
The nature of assay [4]: SK-BR-3 cell growth inhibitors, pilot screen, 24 h, human (AID 572;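 active = viability at or below 10% of carrier control in both of two separate runs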;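 also: compound exposure lasted between 18 and 24 h rather than exactly 24 h; 100% = carrier-treated control wells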). Conditions: SK-BR-3 viability, CellTiter-Glo luminescence, at 10 µM, stronger effect = lower value. For orientation: Cellular ATP, detected with luciferase, serves as a proxy for viable cell number.
Assay [5] can be described thus: HUVEC growth inhibition – cell-based, human, primary screen (AID 575;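 active = viability at or below 30% in both replicate assays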;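 also: 100% = median of untreated cell wells with 0.1% DMSO on each plate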). Particulars: HUVEC proliferation, CellTiter-Glo luminescence, 72 h; at 10 µM; stronger effect = lower value. Summed up:
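Material: primary human umbilical vein endothelial cells / Schedule: 72 h exposure, 37 °C, 5% CO2, 30 min RT equilibration / Signal: ATP-based CellTiter-Glo luminescent read / Read-out basis: percent of median DMSO-control luminescence / Control set: 32 DMSO-only cell-control wells (high), 32 MePR drug-control wells (low) per plate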

The nature of assay [6]: growth inhibitors of H69AR lung tumor, primary screen, human, duplicate replicates (AID 580).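 Also: 100% = mean luminescence of untreated wells and 0% = no signal.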 Conditions: H69AR lung tumor cells viability, ATP luminescence, 72 h; at 10 µM; stronger effect = lower value.
The nature of assay [7]: reversal of MRP1-mediated doxorubicin resistance, pilot screen, H69AR cells, doxorubicin co-treatment (AID 601;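 active = viability loss from added drug above about 55%, and viability with drug at most 40%, in both replicates, limit read from the data, passing the limit was not always enough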). Conditions: CellTiter-Glo, 72 h, at 10 µM; for differential viability (reversal): stronger effect = higher value.
Assay [8] in a line: 384-well plate pilot, post-Golgi transport modulator project, inhibition of yeast transport mutant growth (AID 636; in the data active = inhibition above about 31%). Conditions: absorbance 615 nm, about 18 h, stronger effect = higher value.
A short description of assay [9]: growth suppression of yeast trafficking mutant, preliminary HTS, modulators of trafficking downstream of Golgi apparatus project, 1536-format plate, OD 615 nm (AID 637; in the data active = inhibition above about 30%). Conditions: yeast transport mutant growth, absorbance 615 nm, 18 h; stronger effect = higher value.
[10] abbreviates: H69AR cells + 2 uM doxorubicin, measured here: viability with 2 uM doxorubicin, stronger effect = lower value.
Setting [11] is: H69AR cells, compound alone cytotoxicity.

Sequence of Pantothenate synthetase (Mycobacterium tuberculosis (strain ATCC 25618 / H37Rv)) (P9WIL5 whole entry, looked up): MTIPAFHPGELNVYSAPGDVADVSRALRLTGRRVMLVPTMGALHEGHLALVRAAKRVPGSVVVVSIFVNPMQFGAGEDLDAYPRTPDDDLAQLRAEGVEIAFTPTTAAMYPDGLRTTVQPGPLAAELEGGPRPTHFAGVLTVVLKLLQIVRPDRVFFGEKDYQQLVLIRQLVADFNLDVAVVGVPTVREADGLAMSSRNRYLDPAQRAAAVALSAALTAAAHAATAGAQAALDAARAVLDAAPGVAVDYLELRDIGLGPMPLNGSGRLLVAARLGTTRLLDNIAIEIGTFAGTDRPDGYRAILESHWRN

Take `OCCOCC#CCN1CCOCC1`: the inhibition in [1] is 0% (inactive); in assay [8], -1.45% (inactive); in assay [9], 1.31% (inactive). Moreover, the viability in [2] was 102%; in assay [4], 102% (inactive); in assay [5] it was 101% (inactive); in assay [6], 93.8% (inactive); in assay [7] (setting [10]), 89.9%; in assay [7] (setting [11]), 93.8%. The Her2 level in [3] was 114% (inactive). The differential viability (reversal) in assay [7] (H69AR cells + 2 uM doxorubicin) is 3.84% (inactive).
As for `O=C1CC(c2ccccc2)CC(O)=C1C=NCCN1CCN(C(=O)Cc2ccccc2)CC1` (stereo unspecified), the values for the inhibition in assay [1], in assay [8] and in [9] were 0% (inactive), -0.26% (inactive) and 11.5% (inactive), respectively. Besides, the viability in [2] was 122%; in assay [4] it was 122% (inactive); in assay [5], 91.2% (inactive); in assay [6] it was 92.1% (inactive); in [7] (setting [10]), 94.8%; in assay [7] (setting [11]), 92.1%. Further, the Her2 level in assay [3] is 97% (inactive). Besides, the differential viability (reversal) in assay [7] (H69AR cells + 2 uM doxorubicin) was -2.69% (inactive).
Consider `O=C(c1sc2ccccc2c1Cl)N1CCC2(CC1)OCCO2`, for which the inhibition in assay [1] was 0% (inactive); in [8], 0.13% (inactive); in assay [9], -7.5% (inactive). Further, the viability in assay [2] is 90.5%; in [4], 90.5% (inactive); in assay [5], 94.7% (inactive); in assay [6] it was 109% (inactive); in [7] (setting [10]), 102%; in assay [7] (setting [11]) it was 109%. The Her2 level in assay [3] was 136% (inactive). For the same compound, the differential viability (reversal) in assay [7] (H69AR cells + 2 uM doxorubicin) is 6.83% (inactive).
Consider `CC(=O)[C@H]1CC[C@H]2[C@@H]3CC[C@H]4C[C@H](O)CC[C@]4(C)[C@H]3C(=O)C[C@]12C`, for which, in assay [1], the inhibition is 0% (inactive). In addition, the viability was 112% in assay [2]; 112% (inactive) in assay [4]; 118% (inactive) in assay [5]; 104% (inactive) in [6]; 92% in assay [7] (setting [10]); 104% in [7] (setting [11]). Also, the Her2 level in assay [3] was 108% (inactive). In addition, the differential viability (reversal) in assay [7] (H69AR cells + 2 uM doxorubicin) is 12.1% (inactive).
On to `CCOc1ccc(-n2c(O)c(C=NCCN3CCNCC3)c(=O)[nH]c2=O)cc1`, for which the inhibition is 3% (inactive) in assay [1], -1.58% (inactive) in assay [8] and -3.71% (inactive) in [9]. Also, the viability in assay [2] was 102%; in assay [4], 102% (inactive); in assay [5], 100% (inactive); in assay [6], 89% (inactive); in assay [7] (setting [10]), 93.8%; in [7] (setting [11]) it was 89%. Besides, in [3], the Her2 level was 77.5% (inactive). Further, the differential viability (reversal) in [7] (H69AR cells + 2 uM doxorubicin) is -4.71% (inactive).
`CC(=NCCCO)c1c(O)n(Cc2ccccc2)c(=O)[nH]c1=O`: the values for the inhibition in assay [1], in [8] and in [9] were 0% (inactive), -4.61% (inactive) and 3.67% (inactive), respectively. The viability is 95% in assay [2]; 95% (inactive) in assay [4]; 98.6% (inactive) in assay [5]; 94.4% (inactive) in [6]; 90.2% in assay [7] (setting [10]); 94.4% in assay [7] (setting [11]). Besides, the Her2 level in [3] is 94% (inactive). Besides, the differential viability (reversal) in assay [7] (H69AR cells + 2 uM doxorubicin) is 4.15% (inactive).
For `CC#CP(=O)(OCC)C(O)(c1ccccc1)C(F)(F)F` (stereo unspecified), the inhibition was 0% (inactive) in assay [1], -2.93% (inactive) in [8] and 2.13% (inactive) in assay [9]. Further, the viability in assay [2] was 91%; in assay [4], 91% (inactive); in assay [5], 96.7% (inactive); in assay [6], 96.9% (inactive); in assay [7] (setting [10]), 82.5%; in [7] (setting [11]), 96.9%. The Her2 level in assay [3] was 85% (inactive). Also, in assay [7] (H69AR cells + 2 uM doxorubicin), the differential viability (reversal) is 14.4% (inactive).
Regarding `COC(=O)c1ccccc1-n1c(C)nc2ccccc2c1=O`, the inhibition in assay [1] is 4% (inactive); in assay [8] it was -2.5% (inactive); in [9], -5.97% (inactive). In addition, the viability in [2] was 90%; in [4], 90% (inactive); in assay [5], 111% (inactive); in [6], 98.5% (inactive); in [7] (setting [10]), 95.2%; in assay [7] (setting [11]) it was 98.5%. In addition, the Her2 level in assay [3] is 105% (inactive). In addition, in [7] (H69AR cells + 2 uM doxorubicin), the differential viability (reversal) was 3.37% (inactive).
In the case of `CN(C)[C@@H]1C(=O)C(C(N)=O)=C(O)[C@@]2(O)C(=O)C3=C(O)c4c(O)ccc(Cl)c4[C@@](C)(O)C3C[C@@H]12` (stereo partly specified), in [1], the inhibition is 1% (inactive). For the same compound, the viability was 119% in assay [2]; 119% (inactive) in assay [4]; 104% (inactive) in [5]; 96.8% (inactive) in assay [6]; 94.5% in assay [7] (setting [10]); 96.8% in [7] (setting [11]). Also, in [3], the Her2 level is 104% (inactive). For the same compound, the differential viability (reversal) in assay [7] (H69AR cells + 2 uM doxorubicin) is 2.32% (inactive).
As for `CCOc1cc2[nH]c(=S)n(CCCC(=O)N3CCC4(CC3)OCCO4)c(=O)c2cc1OCC`, the results for the inhibition in assay [1], in [8] and in assay [9] were 0% (inactive), -4.59% (inactive) and -4.75% (inactive), respectively. The viability was 88.5% in assay [2]; 88.5% (inactive) in assay [4]; 78.2% (inactive) in assay [5]; 89.2% (inactive) in assay [6]; 93.2% in assay [7] (setting [10]); 89.2% in [7] (setting [11]). Also, the Her2 level in assay [3] is 85.5% (inactive). For the same compound, the differential viability (reversal) in [7] (H69AR cells + 2 uM doxorubicin) was -4% (inactive).
Turning to `NC(=O)CSP(=O)(c1ccccc1)c1ccccc1`, the inhibition in [1] is 0% (inactive); in [8] it was -8.53% (inactive); in [9], -2.9% (inactive). The viability in [2] was 94%; in assay [4], 94% (inactive); in assay [5] it was 109% (inactive); in assay [6], 102% (inactive); in [7] (setting [10]) it was 92.3%; in assay [7] (setting [11]) it was 102%. Also, the Her2 level in assay [3] is 118% (inactive). In addition, the differential viability (reversal) in [7] (H69AR cells + 2 uM doxorubicin) was 10.1% (inactive).
In the case of `Cc1ccc(CS(=O)(=O)CCC(=O)N2CCC3(CC2)OCCO3)cc1`, the inhibition in [1] is 7% (inactive); in assay [8] it was -4.87% (inactive); in [9] it was -0.82% (inactive). Further, the viability was 106% in assay [2]; 106% (inactive) in assay [4]; 121% (inactive) in [5]; 97.7% (inactive) in assay [6]; 87.7% in assay [7] (setting [10]); 97.7% in [7] (setting [11]). Also, the Her2 level in assay [3] was 118% (inactive). Further, in assay [7] (H69AR cells + 2 uM doxorubicin), the differential viability (reversal) was 9.99% (inactive).
As to `Cc1ccc(C(=O)C2CN3CCC2CC3)cc1` (stereo unspecified), the inhibition is 0% (inactive) in assay [1], -4.55% (inactive) in [8] and 4.5% (inactive) in [9]. Further, the viability in [2] is 93%; in [4] it was 93% (inactive); in assay [5] it was 94.3% (inactive); in assay [6], 97.6% (inactive); in [7] (setting [10]), 93.3%; in assay [7] (setting [11]), 97.6%. Besides, the Her2 level in assay [3] is 91% (inactive). For the same compound, the differential viability (reversal) in [7] (H69AR cells + 2 uM doxorubicin) was 4.27% (inactive).
With `CCCCn1c(O)c(C=NC2CCCCC2N)c(=O)[nH]c1=O` (stereo unspecified), the inhibition was 0% (inactive) in [1], -2.6% (inactive) in assay [8] and 1.43% (inactive) in assay [9]. Further, the viability was 128% in [2]; 128% (inactive) in assay [4]; 92.6% (inactive) in assay [5]; 79.3% (inactive) in assay [6]; 74.4% in assay [7] (setting [10]); 79.3% in assay [7] (setting [11]). Moreover, the Her2 level in [3] was 96.5% (inactive). For the same compound, the differential viability (reversal) in [7] (H69AR cells + 2 uM doxorubicin) is 4.94% (inactive).
As to `O=C(c1ccc2nc3ccc(Cl)cc3c(=O)n2c1)N1CCC2(CC1)OCCO2`, the inhibition in assay [1] was 12% (inactive); in assay [8], -3.87% (inactive); in assay [9], 1.94% (inactive). For the same compound, the viability is 97.5% in assay [2]; 97.5% (inactive) in assay [4]; 98% (inactive) in [5]; 96.7% (inactive) in assay [6]; 95.4% in assay [7] (setting [10]); 96.7% in assay [7] (setting [11]). In addition, in assay [3], the Her2 level is 91.5% (inactive). In assay [7] (H69AR cells + 2 uM doxorubicin), the differential viability (reversal) was 1.37% (inactive).
